# Compound activity from PubChem.
# Sampled rows, rich in hits. Any-hit rate of the full collection: about 1.9%.
# Rin1-Abl PPI inh: inhibitors of human Rin1-Abl protein interaction. TR-FRET Rin1/Abl binding, biochemical. P00519+Q13671. 360,000 tested, 0.4% active. inhibition, % at 7.35 µM; in the data active = inhibition above about 5%, passing the limit was not always enough
# TDP2 inh: blocks human TDP2 phosphodiesterase activity | O95551 | recombinant TDP2, T5PNP hydrolysis, p-nitrophenol absorbance 415 nm | inhibition, % at 12.8 µM | 370,000 tested, 0.34% active | AID 720702;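 active = inhibition above the mean of all tested compounds plus 3 SD, set per campaign, cut at about 25% in these data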;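 note: 0% = DMSO with enzyme and 100% = buffer with substrate but no TDP2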
#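 Evaluation: % inhibition relative to enzyme-containing and enzyme-free wells. Material: recombinant human TDP2. Benchmarks: enzyme-free and DMSO wells. Timing: enzyme reaction with compound for 2 h at 37 °C. Compound dosing: 12.8 µM only. Measured by: p-Nitrophenol epi absorbance. Reagent: T5PNP substrate at 5 mM, a TopII-DNA adduct mimic. Replication: single well per compound.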
# UHRF1 binding: human UHRF1 methylated DNA binding inhibitors | Q96T88 | UHRF1 binding to methylated oligo, TR-FRET | inhibition, % at 4.4 µM | 370,000 tested, 0.75% active; in the data active = inhibition above about 21%;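 note: UHRF1 SRA domain binding a hemimethylated CpG hairpin DNA probe; 0% = median of test compound wells and 100% = reference inhibitor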
# LEDGF integ inh: blocks HIV-1 LEDGF/p75-dependent DNA integration; 370,000 tested, 0.64% active; inhibition, % at 3.7 µM; TR-FRET IN-LEDGF/p75 DNA integration, Eu/Cy5;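 active = inhibition above the screen-wide mean plus 3 SD, cut at about 13% in these data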;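 note: signal is the Cy5 over europium emission ratio at 671 and 618 nm; 0% = plate median of compound wells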
# MBD2 inh: inhibitors of human MBD2 binding to methylated oligonucleotide; Q9UBB5; TR-FRET; inhibition, % at 4.4 µM; 370,000 tested, 0.31% active; AID 686964; in the data active = inhibition above about 13%
# Target sequence (Q9UBB5 whole entry, looked up): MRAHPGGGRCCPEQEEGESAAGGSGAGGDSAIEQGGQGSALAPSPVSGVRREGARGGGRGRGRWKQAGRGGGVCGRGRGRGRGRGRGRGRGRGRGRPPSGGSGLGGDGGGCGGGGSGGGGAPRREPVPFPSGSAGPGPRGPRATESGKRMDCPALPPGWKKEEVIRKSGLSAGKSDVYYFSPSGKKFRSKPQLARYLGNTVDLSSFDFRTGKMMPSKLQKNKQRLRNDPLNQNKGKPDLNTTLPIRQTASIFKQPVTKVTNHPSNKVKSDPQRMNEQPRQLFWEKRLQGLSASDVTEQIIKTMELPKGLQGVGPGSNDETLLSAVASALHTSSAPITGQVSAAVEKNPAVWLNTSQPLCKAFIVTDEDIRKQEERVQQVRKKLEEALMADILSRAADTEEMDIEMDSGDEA
# * marks the source's active call; other numbers are inactive results; / = not tested or not shown.
SMILES,Rin1-Abl PPI inh,TDP2 inh,UHRF1 binding,LEDGF integ inh,MBD2 inh
C#CCOCCOCCOCCNc1nc(N2CCN(C(=O)CCCCCCCCCCNC(=O)Cn3cc(CCCCCN)nn3)CC2)nc(N2CCN(C(=O)CCCCCCCCCCNC(=O)[C@H](CO)n3cc(CCCCCN)nn3)CC2)n1,5,/,/,/,/
COc1ccc(N2C(=O)N3[C@H](c4ccc(Cl)cc4)[C@@H]4C(=O)N(C5CCCCC5)C(=O)[C@@H]4[C@]3(C)C2=O)cc1,1,10,22*,1,7
Clc1ccccc1N1CCN(C2=Nc3ccccc3Sc3ccccc32)CC1,/,-1,0,-1,0
CC(C)c1ccc(NC(=O)OC2CCC23CCC(c2ccccc2)CC3)cc1 (configuration not stated),/,4,1,-1,2
O=C(O)c1ccc(-c2ccc(/C=c3/sc4nc5ccccc5n4c3=O)o2)cc1Cl,1,17,40*,8,8
Cc1ccc(NC(=O)c2ccc(CS(=O)(=O)Cc3ccccc3C)o2)cc1C,/,6,0,-2,8
CCCc1nc2ccc(C(=O)OC)cn2c1Cc1ccccc1,1,4,25*,-4,11
COC1=CC(=Cc2c(N)n3nc(CC(=O)N4CCCCC4)sc3nc2=O)C=C(OC)C1=O,-2,-8,32*,0,12
Cc1cc(C(=O)CN2C(=O)C(=O)N(C3CCCC3)C2=O)c(C)n1CCc1ccccc1,1,7,0,-4,3
CCN(C[C@H]1N[C@@](Cc2ccccc2)(C(=O)OC)[C@H]2C(=O)N(C)C(=O)[C@@H]12)S(=O)(=O)c1ccc(C(F)(F)F)cc1,0,2,-1,-3,3
O=C(O)C1=NN(c2cc(Cl)c(S(=O)(=O)O)cc2Cl)C(=O)C1,8,2,31*,11,7
C=CC[C@@H](CC(=O)N[C@H](CO)Cc1ccccc1)C(=O)N[C@H](COC(=O)[C@@H](CC=C)CC(=O)OC(C)(C)C)Cc1c[nH]c2ccccc12,4,-11,26*,0,1
O=C1C(Cl)=C(N2CCN(c3ccccc3[N+](=O)[O-])CC2)C(=O)c2ccccc21,-6,62*,-10,13,-29
C[C@H]1[C@H](N(C)C)CC[C@@]23CCCN2C(=O)CCC[C@@H]13,/,7,0,1,-2
COc1ccc(S(=O)(=O)Nc2ccc(S(=O)(=O)Nc3cc(C)nc(C)n3)cc2)cc1OC,3,13,-2,2,-6
Cc1ccc(-c2csc(NCCn3c(-c4ccncc4)nc4ccccc43)n2)cc1,-2,-9,22*,0,-4
CC1CCC2(CC1)CCC2NCc1ccc(Cl)c(Cl)c1 (configuration not stated),/,6,2,-2,4
CCN(CC)CCCn1c(=S)[nH]c2ncccc2c1=O,-3,3,21*,2,11
COc1cccc(=O)c2c(C)n(-c3cc(C)cc(C)c3)c(C)c12,2,-3,0,4,1
CCN(CC)S(=O)(=O)c1ccc(C(=O)NNC(=O)C2COc3ccccc3O2)cc1 (configuration not stated),-1,4,-1,6,-2
CCOc1ccc2ccccc2c1/C=N/NC(=O)CNC(=O)c1ccccc1F,-1,-11,-2,1,-7
Clc1ccc(-c2ccc(-c3nn4c(-c5ccco5)nnc4s3)o2)cc1,1,8,-2,6,-2
Cc1nc2sccn2c(=O)c1S(=O)(=O)NCCc1ccc(Cl)cc1,-4,1,2,-2,2
COc1ccc(CN(C(=O)c2cc(=O)c3ccccc3o2)C2CCS(=O)(=O)C2)cc1OC (configuration not stated),-3,-6,22*,2,9
C/C(=N\OCc1ccc(C#N)cc1)c1ccccc1,-1,10,71*,-4,0
SMILES,Rin1-Abl PPI inh,TDP2 inh,UHRF1 binding,LEDGF integ inh,MBD2 inh
Nc1cc(Cl)ccc1Oc1ccc(Cl)cc1,8,-4,-2,-1,0
COc1ccc(S(=O)(=O)Nc2ccc3c(c2)C(=O)N([C@@H](C)CO)C[C@@H](C)[C@H](CN(C)C(=O)CCCN(C)C)OCCCC[C@H](C)O3)cc1,1,-1,29*,-2,-4
c1ccc2c(C(c3nnnn3-c3ccc4c(c3)OCCO4)N3CCOCC3)ccnc2c1 (configuration not stated),/,4,22*,1,6
Brc1ccc(CSc2nnc3ccccn23)cc1,0,3,33*,0,7
COc1ccc(-c2nc3ccc(C)cn3c2CC2CCCCC2)cc1OC,-1,10,22*,1,9
CC(C)NS(=O)(=O)c1ccc(OCC(=O)N2CCCC2)cc1,-2,2,4,-5,4
CC(C)(C)Cc1c(-c2ccc(Cl)cc2)nc2ccc(Br)cn12,-5,0,11,-1,1
CCCCn1c(=O)[nH]c2nc3cc(NC(C)=O)ccc3nc2c1=O,-8,4,45*,-3,-1
Cc1ccc(N=Cc2ccc(O)cc2O)cc1F,-7,-20,-2,37*,-9
CCCC(=O)NC(=S)Nc1ccccc1F,6.3*,9,1,0,1
COc1ccc(CNC(=O)c2cccc3c2C(=O)N(Cc2cccnc2)C3)cc1,4,-2,0,1,0
CC1CC(C)CN(C(=O)COC(=O)c2ccc(S(=O)(=O)N(C)c3ccccc3)cc2)C1 (configuration not stated),4,-13,21*,7,2
Cc1nn(-c2ccccc2)c(C)c1/C=N\N1CCN(Cc2ccccc2Cl)CC1,/,1,-2,2,-5
Cc1ccc(C)c(N2C(=N)S/C(=C\c3ccc(-c4ccccc4C(=O)O)o3)C2=O)c1,-1,-8,21*,-4,11
CCOC1=C2[C@@H](CN(S(=O)(=O)c3ccc(C)cc3)[C@H]2c2ccc(Cl)cc2)[C@H]2C(=O)N(c3ccccc3)C(=O)[C@H]2C1,0,9,-3,1,-1
CC1(C)CC(=O)C=C(C#CC2CC2)C1,/,2,23*,-1,6
Cc1cc(C)c2nc(NNC(=O)c3ccc(S(=O)(=O)N4CCc5ccccc5C4)cc3)sc2c1,-2,-11,-3,20*,-2
CC(C)CCNC(=O)C1(C)CCN1Cc1ccc2ccccc2c1 (configuration not stated),0,3,34*,3,2
CC(O)(CC(=O)CC(=O)c1ccccc1)c1ccccc1 (configuration not stated),0,-6,43*,2,0
COc1ccccc1CNC(=O)c1ccc(CS(=O)(=O)c2ccccc2C)o1,2,2,9,-3,-5
CN(C)c1ccc(Cc2cc3c(O)ccc(O)c3cc(Cc3ccc(N(C)C)cc3)c2=O)cc1,11,10,51*,63*,35*
C[C@H]1COc2cc(Br)ccc2S(=O)(=O)N1Cc1cn(Cc2ccco2)nn1,/,0,-1,-1,-3
CCN(CC)CCNc1ncnc2c1sc1nc(N3CCOCC3)c3c(c12)CC(C)(C)SC3,18*,-3,1,-2,-1
Cc1ccc(NC(=O)C(=O)NCC2OCCc3ccccc32)cc1 (configuration not stated),4,-8,57*,-3,5
